This series can be described thus: Toxicity liver stage against HepG2, at 10uM. It is filed as cell-based. More on the design: test concentration 10 uM, cell line HepG2-A16-CD81EGFP. Particulars: human, HepG2-A16-CD81EGFP cells; read-out: INHIBITION
In short, it runs like this: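 Uninfected HepG2-A16-CD81EGFP cells, 3 × 10^3 per well, 1536-well, plated on prespotted compound at 10 μM final, parasite-free screening media added to match infected plates; puromycin 10 μM positive, DMSO 0.5% negative; run in parallel with 48 h PbLuc assay at 37 °C, 5% CO2; viability by CellTiter-Glo luminescence, normalized to controls.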

In the case of `CN(Cc1nccn1CC(F)(F)F)C(=O)c1ccc(F)cc1F`, the cytotoxicity at 10 µM amounted to 3.3%.
Under `Cc1ccc(C)c(SCC(=O)Nc2cccc(C(=O)N(C)C)n2)c1` stands -9.9%.
As for `CC(=O)NCc1cc2n(n1)CCN(Cc1ccccc1OC(F)(F)F)C2`, the cytotoxicity at 10 µM was -2.84%.
For the compound `CN1CCC(CNC(=O)Cc2ccc(N(C)C)cc2)CC1`, the cytotoxicity at 10 µM came to 6.8%.
`CCOCC1CN(C(=O)c2cnoc2C)Cc2cn(CC3CC3)nc21` (stereo not given): the cytotoxicity at 10 µM came out at 17%.
Under `CC(=O)NC1CCN(c2c(C#N)cnc3c(C)cc(F)cc23)CC1` stands 7.72%; under `CS(=O)(=O)Cc1ccc(Cl)cc1NCc1ccccc1F`, 6.8%.
As to `Cc1nc(C2(NCC(=O)NC(=O)Nc3ccccc3)CCCCC2)no1`, the cytotoxicity at 10 µM amounted to 30.4%.
For `O=S(=O)(C1CC1)N1CC[C@H](OCC2CC2)[C@@H]1Cc1ccncc1`, the cytotoxicity at 10 µM was 7.67%.
On to `Cc1nn(C)c(C)c1C(C(=O)O)N1CCc2ccccc2C1` (stereo not given), for which the cytotoxicity at 10 µM is -0.492%.
Take `COc1ccccc1-n1c(O)cc(C)c(C#N)c1=O`: the cytotoxicity at 10 µM stood at 2.74%.
Regarding `CC[C@H](C)[C@H](N)C(=O)Nc1nc(-c2cnc(N(C)C)nc2)cs1`, the cytotoxicity at 10 µM is -9.44%.
With `CCc1ncnc2c1CCN(S(=O)(=O)c1ccccc1)CC2`, the cytotoxicity at 10 µM is -96.8%.
As to `O=C(CN1CCCC1c1nc(-c2ccccc2)no1)N1CCOCC1` (stereo not given), the cytotoxicity at 10 µM was determined as 4.17%.
With `COc1cc(CN2CCn3c(CO)nnc3C2)ccc1OC(C)C`, the cytotoxicity at 10 µM was -25.4%.
As to `COCCNC(=O)Nc1cc2c(cc1SC)OCCO2`, the cytotoxicity at 10 µM was -3.59%.
Regarding `COc1ncccc1C(=O)N1CCC(c2nnc(C3CC3)o2)CC1`, the cytotoxicity at 10 µM was found to be 3.61%.
Take `Cc1ccc(NS(=O)(=O)c2cc3c(c(C(=O)O)c2)OCCO3)c(F)c1`: the cytotoxicity at 10 µM was -9.36%.
Under `CCC(CC)c1cc(C(=O)N2CCN(C(C)C(N)=O)CC2)on1` (stereo not given) stands 5.82%; under `COCc1ccccc1C(=O)NCC(O)c1ccccc1F` (stereo not given), -3.67%; under `COc1cc(N2C[C@H]3OCC[C@H]3[C@H](C(=O)N3CCCC3)C2)ncn1`, 4.99%.
Take `Cc1cnn(CC2CCCN2C(=O)c2cc3ccccc3[nH]2)c1` (stereo not given): the cytotoxicity at 10 µM was -0.433%.
`CCC(C)(CC(=O)OC)NCc1c(C)noc1C` (stereo not given): the cytotoxicity at 10 µM is -3.19%.
As for `O=C(c1ccnnc1)N1CCCn2nnc(COCC3CC3)c2C1`, the cytotoxicity at 10 µM is 7.95%.
`COc1ccc(-c2cc(C(=O)NCCCn3ccnc3C)n(C)n2)cc1`: the cytotoxicity at 10 µM is -6.67%.
With `COc1cccc(C(CO)NC(=O)NC(C)C)c1` (stereo not given), the cytotoxicity at 10 µM stood at 10.5%.
As for `CS(=O)(=O)NCc1nnc2n1CCN(Cc1ccncc1)C2`, the cytotoxicity at 10 µM is -73.6%.
The same measure for `COc1ccc(Oc2nccc3occc23)cc1CN1CCCC1`: -24.6%.
In the case of `O=C(Nc1ccc2c(c1)OCCO2)N1CCCN(Cc2cccs2)CC1`, the cytotoxicity at 10 µM is 3.45%.
As to `COc1ccccc1CC(=O)NC(CC(=O)O)c1ccc(C)cc1` (stereo not given), the cytotoxicity at 10 µM worked out at 11.2%.
For `Cc1nnc2n1CCN(C(=O)c1cc(Br)c[nH]1)C2`, the cytotoxicity at 10 µM is -10.7%.
Under `COCc1cc(NCCc2ccc(OC)cc2)n2nccc2n1` stands 0.266%; under `CC(C)N(CC(N)=O)Cc1c(Cl)ccc2cccnc12`, 11.8%.
In the case of `COCCCNC(=O)CN1CCC(c2ccccc2)C1` (stereo not given), the cytotoxicity at 10 µM is 20.3%.
Turning to `Cc1nnc(N2CCOC(CN(C)C)C2)c(C#N)c1C` (stereo not given), the cytotoxicity at 10 µM was -9.95%.
For `CCN1CCCC1CNC(=O)CCSc1ccc2c(c1)OCCO2` (stereo not given), the cytotoxicity at 10 µM was -1.58%.
As for `CCn1cc2c(n1)C(COC)CN(Cc1ccccn1)C2` (stereo not given), the cytotoxicity at 10 µM is -3.73%.
Regarding `CCc1[nH]c2c(CNc3nccc(N)n3)cc(F)cc2c1C`, the cytotoxicity at 10 µM was -8.36%.
The same measure for `Cc1nc(-c2ccncc2)ncc1C(C)NC(=O)CN1CCCC1=O` (stereo not given): 1.74%; for `CN(C)C(=O)c1cccc(CN2CCN(CCO)CC2)c1`: -28.6%; for `CN1CCOC(CNC(=O)CCc2cc(F)ccc2F)C1` (stereo not given): 2.32%.
The same measure for `O=c1oc(-c2ccc(F)cc2)nn1CN1CCSCC1`: 0.449%; for `Cc1cc(-c2cnc(N3CCCC(C)C3)nc2-c2cccnc2C)on1` (stereo not given): 7.85%.
`CS(=O)(=O)CC(=O)N1C[C@H]2CCC[C@@]2(COCc2ccccn2)C1`: the cytotoxicity at 10 µM was 4.35%.
Under `CCN1C[C@@H]2[C@@H](OC)CCN(C(=O)c3cc(C)nn3CC)[C@@H]2C1` stands -118%; under `Cn1cc(Cl)cc1C(=O)N1CCCN(Cc2nccn2C)CC1`, -6.04%; under `CC(C)NC(=O)c1cc(Br)cc(S(=O)(=O)N2CCOCC2)c1F`, 6.17%.
Regarding `c1cncc(CN2CCC(c3n[nH]c(C4CC4)n3)CC2)c1`, the cytotoxicity at 10 µM amounted to 4.99%.
As for `O=C(CCN1CCCCC1)Nc1c2c(cc3c1CCC3)CCC2`, the cytotoxicity at 10 µM was found to be 4.29%.
As to `NCc1cnn(-c2ccccc2C(=O)NCc2ccncc2)c1`, the cytotoxicity at 10 µM is -1.78%.
Consider `CCOc1ccccc1C(CC(=O)Nc1ccccc1F)NC(C)=O` (stereo not given), for which the cytotoxicity at 10 µM was -15.4%.
With `Cc1ccccc1CNC(Cn1cncn1)c1ccccc1` (stereo not given), the cytotoxicity at 10 µM was -1.45%.
Regarding `CC(C)CCN1CCN(C(=O)c2c[nH]nn2)CC1`, the cytotoxicity at 10 µM came to 1.64%.
`O=S(=O)(C1CC1)N1C[C@H](Oc2ccccn2)[C@H]2OCCC[C@H]21`: the cytotoxicity at 10 µM is -3.7%.
Regarding `O=C(c1ccc(-n2cccn2)cc1Cl)N1CCCC(O)(CO)C1` (stereo not given), the cytotoxicity at 10 µM was -0.226%.
As to `CC1(C)CC(CC(=O)N2CC(C)(C)[C@@](C)(O)C2)CC(C)(C)N1`, the cytotoxicity at 10 µM was -4.84%.
On to `O=c1cc(CNS(=O)(=O)C2CC2)nc2n1CCCNC2`, for which the cytotoxicity at 10 µM was determined as 7.83%.
On to `CN(C)C(=O)CO[C@@H]1CN(Cc2ccccc2)[C@@H]2CCCO[C@@H]21`, for which the cytotoxicity at 10 µM was determined as 3.09%.
As for `COc1ccccc1CN1CC[C@H](c2nnc(-c3cncn3C)o2)C1`, the cytotoxicity at 10 µM turned out to be 8.33%.
On to `COCCN1CCn2cc(CNC(=O)c3cnn(C)c3)nc2C1`, for which the cytotoxicity at 10 µM is -3.09%.
The same measure for `CC(C)Nc1nc2c(c(NC3CC3)n1)CN(C(=O)c1ccnnc1)CC2`: -0.449%; for `Cc1c(NC(C)C(C)C)cccc1C(=O)NCc1nnc(C)n1C` (stereo not given): 6.45%.
Turning to `O=C(N1CCC(Oc2ccncc2)C1)C1(c2ccc(F)cc2)CC1` (stereo not given), the cytotoxicity at 10 µM was -8.55%.
In the case of `Cc1nc(CN2CCN(C(=O)NC(C)c3cccnc3)CC2)cs1` (stereo not given), the cytotoxicity at 10 µM was -10.4%.
`O=C1CC(NS(=O)(=O)NCc2ccccc2)CN1c1ccccc1Cl` (stereo not given): the cytotoxicity at 10 µM is -5.68%.
As for `CCc1ccc(S(=O)(=O)Nc2cc(C(=O)O)c(F)cc2F)s1`, the cytotoxicity at 10 µM was -7.44%.
For `CC(C)c1ccc(C(O)CN2CCN(Cc3nccn3C)CC2)cc1` (stereo not given), the cytotoxicity at 10 µM is -38.3%.
In the case of `CC(O)CNc1ccc(C#N)cc1C(F)(F)F` (stereo not given), the cytotoxicity at 10 µM was -42.7%.
For the compound `Cc1ccc(N(Cc2ccco2)C(=O)Cc2cc(=O)n(C)[nH]2)cc1`, the cytotoxicity at 10 µM was -152%.
Take `O=C(NCc1ccncc1)C1CN(c2nc3ccccc3s2)CCN1` (stereo not given): the cytotoxicity at 10 µM is -105%.
On to `CC(C)CN(C)Cc1c[nH]nc1-c1ccc(F)cc1F`, for which the cytotoxicity at 10 µM came out at 2.38%.
Take `Cc1oc(C)c(C(=O)N2CCN(Cc3cscn3)CC2)c1C`: the cytotoxicity at 10 µM was -10.6%.
Regarding `CNC(=O)c1cccnc1NCc1ccc(-n2cccn2)cc1`, the cytotoxicity at 10 µM was determined as 14.1%.
Consider `CN(C)C(=O)COCC1C[C@@H]2OCCN(Cc3ccco3)[C@H]2C1` (stereo not given in full), for which the cytotoxicity at 10 µM came to 11.9%.
For `Cc1cn2c(n1)CCC(NS(=O)(=O)c1cc(C)sc1C)C2` (stereo not given), the cytotoxicity at 10 µM came to 2.74%.
Under `CCN(C(=O)CN1CCCN(c2nc(C)ns2)CC1)C1CC1` stands -4.08%; under `O=C(N1CCCC1)N1CCn2c(nnc2C2CCCN2)C1` (stereo not given), 4.12%; under `CC(Cn1cccn1)NCc1nc(-c2ccccc2Cl)no1` (stereo not given), -3.56%.
As for `COCC(O)CN1CCC(=O)N(CC2CC2)Cc2ccccc21` (stereo not given), the cytotoxicity at 10 µM was found to be 2.76%.
With `c1ccc(N2CCOC3(CCCN(c4nncs4)C3)C2)nc1` (stereo not given), the cytotoxicity at 10 µM amounted to 9.17%.
`Cc1cc(CN(C)C(=O)c2cccc(N3CCCS3(=O)=O)c2)no1`: the cytotoxicity at 10 µM is -10.2%.
As for `CNC(=O)C1Cn2ccnc2C2(CCN(C(=O)CC3CCCC3)CC2)O1` (stereo not given), the cytotoxicity at 10 µM was -145%.
On to `Cc1nc(-c2cccc(C(=O)O)c2)cc(C2CCCN(C(C)C)C2)n1` (stereo not given), for which the cytotoxicity at 10 µM is -7.44%.
As for `COCCn1c(CN2CCCCO2)cnc1S(=O)(=O)CC1CCCCC1`, the cytotoxicity at 10 µM is -6.58%.
As for `CN(C)[C@H]1C[C@@H](Cc2cc(CO)on2)C1(C)C`, the cytotoxicity at 10 µM came out at 0.994%.
Regarding `CCN1C(=O)[C@H]2CN(Cc3cccnc3)C[C@H]2C12CCN(C(C)=O)CC2`, the cytotoxicity at 10 µM was -1.8%.
Turning to `CN(Cc1ccco1)C(=O)NCc1ccnc(SC(C)(C)C)c1`, the cytotoxicity at 10 µM amounted to 14.4%.
As to `CN(Cc1cc2cc(F)ccc2[nH]1)c1cc(C2CCCNC2)ncn1` (stereo not given), the cytotoxicity at 10 µM turned out to be 7.16%.
As to `O=C(c1ncc[nH]1)N1CCC(n2cc(-c3ccccn3)nn2)CC1`, the cytotoxicity at 10 µM came out at 4.95%.
Turning to `O=C([C@H]1C[C@@H]2CCN(c3cccc(F)c3)C[C@H]2O1)N1CCCC1`, the cytotoxicity at 10 µM was 1.99%.
On to `NC(=O)NC(=O)CCn1ccc(-c2ccccc2)n1`, for which the cytotoxicity at 10 µM was 5.2%.
Turning to `NC(=O)c1cc(NC(=O)NCCc2cc(F)cc(F)c2)ccc1F`, the cytotoxicity at 10 µM was -9.58%.
The same measure for `Cc1ccn2ncc(C(=O)N3CCCC(c4noc(C)n4)C3)c2n1` (stereo not given): -7.29%; for `O=C(NCCc1c[nH]cn1)c1ccc(S(=O)(=O)NC2CCCC2)cc1`: -7.2%; for `CCCc1n[nH]c(C2CN(CC(=O)N(C)Cc3ccco3)CCO2)n1` (stereo not given): -4.84%.
